In ChEMBL document CHEMBL1126084, “2-Acetylpyridine thiocarbonohydrazones. Potent inactivators of herpes simplex virus ribonucleotide reductase” (J Med Chem, 1992):

Molecular target: T1, Ribonucleoside-diphosphate reductase RR1 (Homo sapiens) (UniProt P23921+Q7LG56+P31350)
Experiment: Inactivation of human ribonucleotide reductase by the compound (5 uM) at rate constant K inact.
Assay type: protein-complex assay
Details: not given
Outline: (§1)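 The ATP contributed about 3 μM iron, keeping inhibitors iron-complexed. Reactions ran ±5 μM inhibitor unless otherwise indicated. kinact (per hour, net over the control) and v0 came from iterative nonlinear least-squares fits of decelerating time courses.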

Row | kinact | Compound
1 | 0.4 h⁻¹ | C/C(=N\N=C(/S)N/N=C(\S)NCCN1CCOCC1)c1ccccn1
2 | 2 h⁻¹ | CCOC(=O)NC(=S)N/N=C(\S)N/N=C(\C)c1ccccn1

Molecular target: T1, Ribonucleoside-diphosphate reductase RR1 (Homo sapiens)
Experiment: Apparent enzyme activity measured as the ratio of HSV-1 and human enzyme inhibition induces
Assay type: functional
Details: Human alphaherpesvirus 1
Outline: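 Apparent selectivity is the ratio of HSV-1 to human inhibition indices, each from eq 1 at 5 μM inhibitor or at the indicated concentration for each enzyme.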

Row | Apparent selectivity (HSV-1/human inhibition index ratio) | Compound
3 | 3 | C/C(=N\N/C(S)=N/N=C(\S)N(C)C)c1ccccn1
4 | 10 | C/C(=N\N=C(/S)N/N=C(\S)Nc1cccc(I)c1)c1ccccn1
5 | 15 | C/C(=N\N=C(/S)N/N=C(\S)NCCN1CCOCC1)c1ccccn1

Further lines, the compound ahead of its results:

Row | Compound | Apparent selectivity (HSV-1/human inhibition index ratio)
6 | C/C(=N\N=C(/S)N/N=C(\S)Nc1cccc(C(F)(F)F)c1)c1ccccn1 | 21
7 | C/C(=N\N=C(/S)N/N=C(\S)Nc1ccccc1Cl)c1ccccn1 | 21
8 | C/C(=N\N=C(/S)N/N=C(\S)Nc1cccc(Cl)c1Cl)c1ccccn1 | 160
9 | C/C(=N\N=C(/S)N/N=C(\S)Nc1ccc(C(F)(F)F)cc1)c1ccccn1 | 350
10 | CCOC(=O)NC(=S)N/N=C(\S)N/N=C(\C)c1ccccn1 | 1.8

System: Human alphaherpesvirus 1
Experiment: Inactivation of HSV-1 ribonucleotide reductase by the compound (5 uM) at rate constant K inact.
Assay type: functional
Details: not given
Outline: (§2)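 Partially purified HSV-1 ribonucleotide reductase, assayed by reduction of purified [14C]CDP in 200 mM Hepes Na+ pH 7.7, 10 mM dithiothreitol, 2 μM CDP (500 Ci/mol, 3–4 × Km), with and without 5 μM inhibitor unless otherwise indicated. First-order kinact (per hour) and v0 of decelerating product time courses come from iterative nonlinear least squares. kinact is the net increase over the uninhibited control, and % inhibition refers to v0.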

Row | Compound | kinact
11 | C/C(=N\N=C(/S)N/N=C(\S)NCCN1CCOCC1)c1ccccn1 | 11 h⁻¹
12 | CCOC(=O)NC(=S)N/N=C(\S)N/N=C(\C)c1ccccn1 | 6 h⁻¹

Molecular target: T1, Ribonucleoside-diphosphate reductase RR1 (Homo sapiens)
Experiment: Inhibition of human ribonucleotide reductase by the compound (5 uM)
Assay type: protein-complex assay
Details: not given
Outline: as §1

Row | inhibition | Compound
13 | 31% | C/C(=N\N=C(/S)N/N=C(\S)NCCN1CCOCC1)c1ccccn1
14 | 40% | CCOC(=O)NC(=S)N/N=C(\S)N/N=C(\C)c1ccccn1

Molecular target: T1, Ribonucleoside-diphosphate reductase RR1 (Homo sapiens)
Experiment: Inhibition of human ribonucleotide reductase
Assay type: protein-complex assay
Parameters: concentration or dose not given beside the values
Details: concentration not given here
Outline: as §1

Row | inhibition | Compound
15 | 8% | C/C(=N\N/C(S)=N/N=C(\S)N(C)C)c1ccccn1
16 | 7% | C/C(=N\N=C(/S)N/N=C(\S)Nc1cccc(I)c1)c1ccccn1

Second part, the compound before the results:

Row | Compound | inhibition
17 | C/C(=N\N=C(/S)N/N=C(\S)Nc1cccc(C(F)(F)F)c1)c1ccccn1 | 31%
18 | C/C(=N\N=C(/S)N/N=C(\S)Nc1ccccc1Cl)c1ccccn1 | 57%
19 | C/C(=N\N=C(/S)N/N=C(\S)Nc1cccc(Cl)c1Cl)c1ccccn1 | 30%
20 | C/C(=N\N=C(/S)N/N=C(\S)Nc1ccc(C(F)(F)F)cc1)c1ccccn1 | 19%

System: Human alphaherpesvirus 1
Experiment: Inhibitory index against HSV-1 ribonucleotide reductase
Details: not given
Outline: (§3)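 Index per eq 1 combines kinact and percent inhibition of initial velocity from reductase reactions ±5 μM inhibitor (unless otherwise indicated). 0.99 is subtracted from the calculated ratio, so a non-inhibiting, non-inactivating compound scores zero. HSV-1 and human enzymes were assayed under their respective conditions.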

Row | Inhibitory index | Compound
21 | 14 | C/C(=N\N/C(S)=N/N=C(\S)N(C)C)c1ccccn1
22 | 34 | C/C(=N\N=C(/S)N/N=C(\S)Nc1cccc(I)c1)c1ccccn1

Continued, compound first:

Row | Compound | Inhibitory index
23 | C/C(=N\N=C(/S)N/N=C(\S)Nc1cccc(C(F)(F)F)c1)c1ccccn1 | 40
24 | C/C(=N\N=C(/S)N/N=C(\S)Nc1ccccc1Cl)c1ccccn1 | 27
25 | C/C(=N\N=C(/S)N/N=C(\S)Nc1cccc(Cl)c1Cl)c1ccccn1 | 68
26 | C/C(=N\N=C(/S)N/N=C(\S)Nc1ccc(C(F)(F)F)cc1)c1ccccn1 | 80

System: not listed separately
Experiment: Partition coefficient (logD5.2) (octanol/pH 5.2 acetate buffer)
Assay type: physicochemical
Details: not given

Row | logD | Compound
27 | 1.25 | C/C(=N\N/C(S)=N/N=C(\S)N(C)C)c1ccccn1
28 | 2.67 | C/C(=N\N=C(/S)N/N=C(\S)Nc1ccccc1Cl)c1ccccn1

System: Human alphaherpesvirus 1
Experiment: Inactivation of HSV-1 ribonucleotide reductase at rate constant K inact
Details: not given
Outline: as §2

Row | kinact | Compound
29 | 8 h⁻¹ | C/C(=N\N/C(S)=N/N=C(\S)N(C)C)c1ccccn1
30 | 25 h⁻¹ | C/C(=N\N=C(/S)N/N=C(\S)Nc1cccc(I)c1)c1ccccn1

The remaining lines, values behind:

Row | Compound | kinact
31 | C/C(=N\N=C(/S)N/N=C(\S)Nc1cccc(C(F)(F)F)c1)c1ccccn1 | 34 h⁻¹
32 | C/C(=N\N=C(/S)N/N=C(\S)Nc1ccccc1Cl)c1ccccn1 | 27 h⁻¹
33 | C/C(=N\N=C(/S)N/N=C(\S)Nc1cccc(Cl)c1Cl)c1ccccn1 | 49 h⁻¹
34 | C/C(=N\N=C(/S)N/N=C(\S)Nc1ccc(C(F)(F)F)cc1)c1ccccn1 | 33 h⁻¹

Molecular target: T1, Ribonucleoside-diphosphate reductase RR1 (Homo sapiens)
Experiment: Inhibitory index against human ribonucleotide reductase calculated as, [1+k inact/f+0.01] where f = 1-% inhibition/100).
Assay type: protein-complex assay
Details: not given
Outline: as §3

Row | Inhibitory index | Compound
35 | 1 | C/C(=N\N=C(/S)N/N=C(\S)NCCN1CCOCC1)c1ccccn1
36 | 3.9 | CCOC(=O)NC(=S)N/N=C(\S)N/N=C(\C)c1ccccn1

System: not listed separately
Experiment: pKa value of the compound
Assay type: physicochemical
Details: not given
Outline: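 Protonation and anion-generation pKa values were determined spectrophotometrically.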

Row | pKa | Compound
37 | 3.89 | C/C(=N\N=C(/S)N/N=C(\S)Nc1cccc(C(F)(F)F)c1)c1ccccn1
38 | 3.8 | C/C(=N\N=C(/S)N/N=C(\S)Nc1cccc(I)c1)c1ccccn1
39 | 3.94 | C/C(=N\N=C(/S)N/N=C(\S)Nc1ccccc1Cl)c1ccccn1
40 | 3.86 | C/C(=N\N=C(/S)N/N=C(\S)Nc1cccc(Cl)c1Cl)c1ccccn1
41 | 3.87 | C/C(=N\N=C(/S)N/N=C(\S)Nc1ccc(C(F)(F)F)cc1)c1ccccn1

System: Human alphaherpesvirus 1
Experiment: Inhibition of HSV-1 ribonucleotide reductase by the compound (5 uM)
Assay type: functional
Details: not given
Outline: as §2

Row | Compound | Inhibition
42 | C/C(=N\N=C(/S)N/N=C(\S)NCCN1CCOCC1)c1ccccn1 | 24%
43 | CCOC(=O)NC(=S)N/N=C(\S)N/N=C(\C)c1ccccn1 | 14%

Molecular target: T1, Ribonucleoside-diphosphate reductase RR1 (Homo sapiens)
Experiment: Inhibitory index against human ribonucleotide reductase
Assay type: protein-complex assay
Details: not given
Outline: as §3

Row | Inhibitory index | Compound
44 | 4.4 | C/C(=N\N/C(S)=N/N=C(\S)N(C)C)c1ccccn1
45 | 3.3 | C/C(=N\N=C(/S)N/N=C(\S)Nc1cccc(I)c1)c1ccccn1

Continued, compound first:

Row | Compound | Inhibitory index
46 | C/C(=N\N=C(/S)N/N=C(\S)Nc1cccc(C(F)(F)F)c1)c1ccccn1 | 1.9
47 | C/C(=N\N=C(/S)N/N=C(\S)Nc1ccccc1Cl)c1ccccn1 | 1.3
48 | C/C(=N\N=C(/S)N/N=C(\S)Nc1cccc(Cl)c1Cl)c1ccccn1 | 0.42
49 | C/C(=N\N=C(/S)N/N=C(\S)Nc1ccc(C(F)(F)F)cc1)c1ccccn1 | 0.23

System: Human alphaherpesvirus 1
Experiment: Inhibition of HSV-1 ribonucleotide reductase
Parameters: concentration or dose not given beside the values
Details: concentration not given here
Outline: as §2

Row | inhibition | Compound
50 | 39% | C/C(=N\N/C(S)=N/N=C(\S)N(C)C)c1ccccn1
51 | 27% | C/C(=N\N=C(/S)N/N=C(\S)Nc1cccc(I)c1)c1ccccn1

More lines, now with the values behind:

Row | Compound | inhibition
52 | C/C(=N\N=C(/S)N/N=C(\S)Nc1cccc(C(F)(F)F)c1)c1ccccn1 | 15%
53 | C/C(=N\N=C(/S)N/N=C(\S)Nc1ccccc1Cl)c1ccccn1 | 0%
54 | C/C(=N\N=C(/S)N/N=C(\S)Nc1cccc(Cl)c1Cl)c1ccccn1 | 29%
55 | C/C(=N\N=C(/S)N/N=C(\S)Nc1ccc(C(F)(F)F)cc1)c1ccccn1 | 59%

Molecular target: T1, Ribonucleoside-diphosphate reductase RR1 (Homo sapiens)
Experiment: Inactivation of human ribonucleotide reductase at rate constant K inact
Assay type: protein-complex assay
Details: not given
Outline: as §1

Row | kinact | Compound
56 | 4 h⁻¹ | C/C(=N\N/C(S)=N/N=C(\S)N(C)C)c1ccccn1
57 | 3 h⁻¹ | C/C(=N\N=C(/S)N/N=C(\S)Nc1cccc(I)c1)c1ccccn1

The remaining lines, values behind:

Row | Compound | kinact
58 | C/C(=N\N=C(/S)N/N=C(\S)Nc1cccc(C(F)(F)F)c1)c1ccccn1 | 1 h⁻¹
59 | C/C(=N\N=C(/S)N/N=C(\S)Nc1ccccc1Cl)c1ccccn1 | 0 h⁻¹
60 | C/C(=N\N=C(/S)N/N=C(\S)Nc1cccc(Cl)c1Cl)c1ccccn1 | 0 h⁻¹
61 | C/C(=N\N=C(/S)N/N=C(\S)Nc1ccc(C(F)(F)F)cc1)c1ccccn1 | 0 h⁻¹

System: Human alphaherpesvirus 1
Experiment: Inhibitory index against HSV-1 ribonucleotide reductase calculated as, [1+k inact/f+0.01] where f = 1-% inhibition/100).
Assay type: functional
Details: not given
Outline: as §3

Row | Compound | Inhibitory index
62 | C/C(=N\N=C(/S)N/N=C(\S)NCCN1CCOCC1)c1ccccn1 | 15
63 | CCOC(=O)NC(=S)N/N=C(\S)N/N=C(\C)c1ccccn1 | 7
